For 3 molecules, Activity results are on record in ChEMBL document CHEMBL3243974, “Cyclic analogues of luteinizing hormone-releasing hormone with significant biological activities” (1978).

What all share (type): functional
Assay [1] is filed under the species Rattus norvegicus. Briefly: Stimulation of luteinizing hormone release in ovariectomized rat assessed as serum luteinizing hormone level at 250 ng pretreated with estrogen and progesterone by radioimmunoassay relative to control. Put shortly: (§1)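 Ovariectomized rats pretreated with estrogen and progesterone, then given peptide at two doses (250 and 1000 ng). Saline alone and synthetic LH-RH at 2.5 and 10 ng served as comparators. Serum LH was measured by radioimmunoassay and reported in ng/mL ± SE.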

Assay [2] is filed under the species Rattus norvegicus. Briefly: Stimulation of luteinizing hormone release in ovariectomized rat assessed as serum luteinizing hormone level at 1000 ng pretreated with estrogen and progesterone by radioimmunoassay relative to control. Put shortly:
as §1

The species entered for assay [3] is Rattus norvegicus. Briefly: Stimulation of luteinizing hormone release in ovariectomized rat at 1000 ng pretreated with estrogen and progesterone by radioimmunoassay relative to LH-RH. Put shortly: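 Ovariectomized rats primed with estrogen and progesterone received peptide at 250 and 1000 ng, with saline and synthetic LH-RH (2.5 and 10 ng) as references. Serum LH was measured by radioimmunoassay. Activity is expressed as % of synthetic LH-RH (taken as 100) with 95% confidence limits.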

Structures are written as SMILES.

As for `CC(C)C[C@H](NC(=O)[C@@H](C)NC(=O)[C@H](Cc1ccc(O)cc1)NC(=O)[C@H](CO)NC(=O)[C@H](Cc1c[nH]c2ccccc12)NC(=O)[C@H](Cc1cnc[nH]1)NC(=O)CCN)C(=O)N[C@@H](CCCNC(=N)N)C(=O)N1CCC[C@H]1C(=O)NCC(=O)O`, the Activity in the assay listed under Rattus norvegicus [1] is 80.74 ng/mL; in the assay filed under Rattus norvegicus [2], 65.69 ng/mL; in the assay filed under Rattus norvegicus [3], <0.01%.
As to `CC(C)C[C@@H]1NC(=O)[C@@H](C)NC(=O)[C@H](Cc2ccc(O)cc2)NC(=O)[C@H](CO)NC(=O)[C@H](Cc2c[nH]c3ccccc23)NC(=O)[C@H](Cc2cnc[nH]2)NC(=O)CCNC(=O)CNC(=O)[C@@H]2CCCN2C(=O)[C@H](CCCNC(=N)N)NC1=O`, the results for the Activity in the assay filed under Rattus norvegicus [1], in the assay filed under Rattus norvegicus [2] and in the assay filed under Rattus norvegicus [3] were 206.67 ng/mL, 364.59 ng/mL and 1.2%, respectively.
With `CC(C)C[C@@H]1NC(=O)[C@@H](C)NC(=O)[C@H](Cc2ccc(O)cc2)NC(=O)[C@H](CO)NC(=O)[C@H](Cc2c[nH]c3ccccc23)NC(=O)[C@H](Cc2cnc[nH]2)NC(=O)CCCCCNC(=O)CNC(=O)[C@@H]2CCCN2C(=O)[C@H](CCCNC(=N)N)NC1=O`, the Activity amounted to 151.02 ng/mL in the assay filed under Rattus norvegicus [1], 315.81 ng/mL in the assay filed under Rattus norvegicus [2] and 0.65% in the assay listed under Rattus norvegicus [3].
